High-throughput results (PubChem BioAssay)
The list is not random: actives were taken first. Their share in the collection is about 2.1%.
MEKK2mut PB1 HTS: MEK5 binding signal on mutant MEKK2 PB1, primary screen, biochemical, multiplex bead flow cytometry, Alexa488-MEK5 | Alexa488-MEK5 binding to MEKK2 mutant | percent response, % at 10 µM | 0.35% of 290,000 active | AID 1530, 2009; in the data active = percent response above about 24%, passing the limit was not always enough
MEKK2wt PB1 HTS: modulators of MEK5 binding to wildtype MEKK2, primary screen, biochemical, multiplex bead flow cytometry, Alexa488-MEK5; Mitogen-activated protein kinase kinase kinase 2 (Homo sapiens), Q9Y2U5; Alexa488-MEK5 binding to MEKK2 WT; actives lie on both sides; binding response (% of control), % at 10 µM; 1.1% of 290,000 active; in the data active = binding response below about 67% or above about 130%
GSK3B inh: human GSK3beta kinase inhibitors, primary screen, biochemical, cell-free homogeneous, HTS | Glycogen synthase kinase-3 beta (Homo sapiens), P49841 | GST-GSK3beta kinase, ADP-Glo luminescence, 60 min; stronger effect = lower value | activity score (negative = inhibition), % at 10 µM | 0.038% of 300,000 active | AID 2097, 2009;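 active = more than half of replicate wells score below -50%, meaning over 50% inhibition versus plate controls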
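Test system – GST-tagged human GSK3beta kinase, cell-free · Incubation – 60 min enzyme reaction, room temperature · Signal – ADP-Glo luminescence · Also added – peptide substrate and ATP at 25 µM · Controls – DMSO neutral wells and GW8510 at 20 µM as positive · Buffer or medium – Tris/MgCl2 kinase buffer · Measure – Luminescence-derived activity versus plate DMSO and GW8510 wells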
STK33 inh: inhibitors of purified STK33 kinase, primary screen, biochemical, ADP-Glo luminescence, homogeneous, cell-free; Serine/threonine-protein kinase 33 (Homo sapiens), Q9BYT3; MBP phosphorylation; inhibition, % at 10 µM; 0.073% of 320,000 active; AID 2661, 2010;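 active = inhibition at or above 25%, using the most active replicate where run in duplicate; inactive = inhibition below 25%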
MEKK3 PB1 HTS: modulators of MEKK3-MEK5 PB1 binding, primary screen, biochemical, wildtype MEKK3, multiplex bead flow cytometry, Alexa488-MEK5; 1.4% of 290,000 active; AID 1529, 2009; bead-based flow cytometry, Alexa488-MEK5 binding to MEKK3; actives lie on both sides; 0 = blocked by unlabeled MEK5, 100 = vehicle; binding response (% of control), % at 10 µM; Mitogen-activated protein kinase kinase kinase 3 (Homo sapiens), Q99759;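 active = binding response more than 3 SD above or below the average of its plate-row segment, actives on both sides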;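 note: Alexa488 bead fluorescence after subtracting the streptavidin-only scavenger bead signal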
GSK3A inh: blockers of GSK3A enzyme activity – biochemical, luminescence, cell-free homogeneous, HTS, primary screen; GSK-3 alpha kinase, ADP-Glo luminescence, 60 min; 0.1% of 320,000 active; inhibition, % at 10 µM;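 active = more than half of replicates show inhibition above 20%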;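 note: GST-tagged GSK-3 alpha with peptide substrate and 25 µM ATP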
Target sequence (P49840 whole entry, looked up): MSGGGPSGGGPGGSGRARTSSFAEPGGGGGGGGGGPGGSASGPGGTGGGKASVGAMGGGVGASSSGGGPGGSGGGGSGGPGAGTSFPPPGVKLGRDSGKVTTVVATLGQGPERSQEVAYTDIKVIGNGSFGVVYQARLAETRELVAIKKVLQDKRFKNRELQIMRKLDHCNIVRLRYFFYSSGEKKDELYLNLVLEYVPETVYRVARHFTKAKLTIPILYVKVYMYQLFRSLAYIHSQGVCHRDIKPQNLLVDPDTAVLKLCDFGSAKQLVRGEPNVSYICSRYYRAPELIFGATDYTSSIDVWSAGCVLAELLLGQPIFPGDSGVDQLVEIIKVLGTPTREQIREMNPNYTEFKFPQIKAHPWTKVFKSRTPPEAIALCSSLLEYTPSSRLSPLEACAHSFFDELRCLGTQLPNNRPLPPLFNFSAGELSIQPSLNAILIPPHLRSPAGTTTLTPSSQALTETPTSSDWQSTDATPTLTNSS
MEKK2wt confirm: modulators of MEK5 binding to wildtype MEKK2, confirmation, biochemical, single concentration, multiplex bead flow cytometry | shares compounds with MEKK3 PB1 HTS | Alexa488-MEK5 binding to MEKK2 WT; actives lie on both sides | binding response (% of control), % at 10 µM | 2.4% of 5,900 active | AID 1892, 2009; in the data active = binding response below about 16% or above about 210%; inactive = in between
MEKK2mut confirm: mutant MEKK2 PB1-MEK5 binding signal retest – biochemical, single concentration, multiplex bead flow cytometry, confirmation; shares compounds with MEKK3 PB1 HTS; Alexa488-MEK5 binding to MEKK2 mutant; percent response, % at 10 µM; 2% of 5,900 active; in the data active = percent response mostly above about 71%, no sharp cut-off; inactive = mostly below about 38%;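 note: higher means compound restores mutant binding toward wildtype level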
MEKK3-MEK5 inh: MEKK3 wild-type PB1 binding to MEK5, inhibitors, confirmation, biochemical, bead multiplex flow cytometry, single concentration, wildtype; AID 1894, 2009; shares compounds with MEKK3 PB1 HTS; Alexa488-MEK5 binding to MEKK3; stronger effect = lower value; binding response (% of control), % at 10 µM; 1.8% of 5,900 active;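 active = binding response below 72% of control, or above a set upper limit, though filed actives all read lower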
Numbers stand for hits; i = inactive; nt = no result given; [ ] = another dose, or the depositor's remark.

SMILES	MEKK2mut PB1 HTS	MEKK2wt PB1 HTS	GSK3B inh	STK33 inh	MEKK3 PB1 HTS	GSK3A inh	MEKK2wt confirm	MEKK2mut confirm	MEKK3-MEK5 inh
CCc1nc(NCCO)c(C#N)c2c1CSC(C)(C)C2	i	i	i	i	50.0[inhibitor]	i	i	i	i
CCn1c(SCC(=O)NC)nnc1C(C)C	i	i	i	i	i	i	nt	nt	nt
CCc1cccc(CC)c1N(COC)C(=O)Cn1nnc2ccccc21	nt	nt	i	i	nt	i	nt	nt	nt
O=c1[nH][nH]c(=O)n1-c1ccccc1	i	i	i	i	i	i	nt	nt	nt
COc1ccc(/C=C/c2nc3ccccc3n2Cc2ccccc2OC)cc1	i	i	i	i	151.0	i	i	i	i
Cc1ccc(-n2c(SCC(=O)N3CC(=O)Nc4ccccc43)nc3ccccc3c2=O)cc1C	i	i	i	i	136	i	i	i	i
COc1ccc(CCNC(=O)c2cc(COc3c(C)cccc3C)on2)c(OC)c1	i	i	i	i	i	i	nt	nt	nt
Cc1ccc(-c2nc3sc4c(c3c(=O)n2N)CCCC4)cc1	i	i	i	i	56.0[inhibitor]	i	i	i	i
C#CCOCCOCCOCCNc1nc(N2CCN(C(=O)[C@H](CCCCN)n3cc([C@@H](N)CO)nn3)CC2)nc(N2CCN(C(=O)[C@H](Cc3cc4ccccc4[nH]3)n3cc([C@@H](N)Cc4ccc(O)cc4)nn3)CC2)n1	56	190	i	i	i	i	i	i	i
COc1ccc(NC(=S)N/N=C2\CC(C)(C)Oc3ccc(OC)cc32)cc1	i	i	i	i	130.0	i	i	i	i
Cc1cc(=O)oc2cc3c(cc12)OCO3	i	i	i	i	i	i	nt	nt	nt
COc1ccc(C2CC(c3cccs3)=NN2C(=O)CSc2nc3ccccc3s2)cc1 (stereo not given)	i	i	i	i	130	i	i	i	i
O=C(O)C1CCN(C(=O)CSc2nc3cc(Cl)ccc3c(=O)n2Cc2ccccc2)CC1	i	i	nt	i	i	i	nt	nt	nt
Cc1ccc(Nc2ncnc3c2nnn3Cc2ccccc2)cc1	i	i	i	i	132.0	i	i	i	i
COc1ccc(NC(=O)C2CCN(c3nc(C)cc(C)n3)CC2)cc1	i	2.0[inhibitor]	i	i	2.0[inhibitor]	i	i	i	i
O=C(C1CCN(S(=O)(=O)c2ccc(Br)cc2)CC1)N1CCOCC1	i	i	i	i	i	i	nt	nt	nt
CCc1c(C)nc2c(Br)cccc2c1SCCC#N	i	i	i	i	143.0	i	i	i	i
CCN1CCN(c2ccc(S(=O)(=O)N3CCOCC3)cc2NC(=O)/C=C/c2cccc(OC)c2OC)CC1	nt	nt	i	i	nt	i	nt	nt	nt
CCCCc1ccc(-c2nc(N)n[nH]2)cc1	i	2.0[inhibitor]	i	i	1.0[inhibitor]	nt	i	i	i
COc1ccc(OCC(=O)Nc2ccccc2OC)cc1	i	i	i	i	i	i	nt	nt	nt
Fc1ccc(/C=C\c2nccc3c2[nH]c2ccccc23)cc1	i	195.0	i	i	i	i	i	i	i
CN(C)CCCN(C(=O)c1ccc2c(c1)CCCC2)c1nc2ccc(Cl)cc2s1	78.0	196.0	i	i	i	i	221.0	i	i
CCOC(=O)CNc1nc(Cl)nc(NC(C)(C)C)n1	i	i	i	i	130	i	i	i	i
C/C=C/C(=O)OCC(=O)Nc1ccc(SC(F)F)cc1	i	i	i	i	i	i	nt	nt	nt
Cc1cc(NC2CCCCC2)nc(NCc2ccccc2)n1	i	i	i	i	i	i	nt	nt	nt
SMILES	MEKK2mut PB1 HTS	MEKK2wt PB1 HTS	GSK3B inh	STK33 inh	MEKK3 PB1 HTS	GSK3A inh	MEKK2wt confirm	MEKK2mut confirm	MEKK3-MEK5 inh
CN(CC(=O)Nc1c(Cl)cccc1Cl)C(=O)Cn1[nH]c(=O)c2ccccc2c1=O	nt	nt	nt	i	nt	i	nt	nt	nt
COc1ccc(-c2cc(CC3(C(=O)O)CCN(C(=O)OC(C)(C)C)CC3)on2)c(OC)c1	i	i	i	i	i	i	nt	nt	nt
COC(=O)C(C)N(C#N)c1nc(NC(C)C)nc(SC)n1 (stereo not given)	i	i	i	i	i	i	nt	nt	nt
CN1C(=O)C(=O)/C(=C(/O)c2ccccc2)C1c1ccc(Br)cc1 (stereo not given)	i	i	i	i	i	i	nt	nt	nt
O=S1(=O)CC(O)C(NCc2ccco2)C1 (stereo not given)	i	i	i	i	75[inhibitor]	i	i	i	i
CCn1c(-c2ccccc2)c(C(=O)CC#N)c2ccccc21	i	i	i	i	i	i	nt	nt	nt
CCOC(=O)C1=C(C)C(c2cccc(Oc3ccccc3)c2)NC(=S)N1 (stereo not given)	i	i	i	i	i	i	nt	nt	nt
CCN(CC)c1ccc2cc(C(=O)Nc3ccccn3)c(=O)oc2c1	i	58.0[inhibitor]	i	i	i	i	i	i	i
COCCOc1ccc(C(F)(F)F)cc1NC(=O)c1ccc(C)cc1	i	i	i	i	i	i	nt	nt	nt
C=CCC(C)(NCc1ccccc1)c1ccco1 (stereo not given)	i	2.0[inhibitor]	i	i	2.0[inhibitor]	i	i	i	i
CCCCCCCCC[n+]1cccc2c3ccccc3ccc21	i	135.0	i	i	i	i	i	i	i
Cc1noc(C)c1COc1ccc(C(=O)OCc2nnc(-c3ccc(Cl)cc3)o2)cc1	i	2.0[inhibitor]	i	i	2.0[inhibitor]	i	i	i	i
CC(C)N1CCC(NC(=O)NC2CCCCC2)CC1	i	i	i	i	i	i	nt	nt	nt
CCSc1ncnc2sc(C)c(C)c12	i	i	i	nt	53.0[inhibitor]	nt	i	i	i
